Laboratory results from ChEMBL document CHEMBL1126896, “Preparation and anti-HIV activity of O-acylated heparin and dermatan sulfate derivatives with low anticoagulant effect” (J Med Chem, 1993).

Experiments:
[1] = test system: HuT78; experiment: Giant-cell formation between persistently HIV-1 infected HUT-78 cells and uninfected MOLT-4 cells; assay type: functional, cell-based
In short: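 MOLT-4 cells were co-cultured with an equal number of HUT-78 cells persistently infected with HIV-1 IIIB or HIV-2 ROD, with varying compound concentrations. Syncytia were counted by flow cytofluorography after 24 h. EC50 is the concentration giving 50% protection against giant-cell formation.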

[2] = test system: MT4; experiment: Selectivity index for CC50 (cytotoxic concentration based on the reduction of the viability of mock-infected MT-4 cells) to that of EC50 against HIV-1; assay type: functional
In short: (§1)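 MT-4 cells at 3 × 10^5 cells/mL were infected with HIV-1 IIIB or HIV-2 ROD at 100 CCID50/mL, or mock-infected, alongside serial compound dilutions. Viability was read by MTT after 5 days at 37 °C. CC50 comes from mock-infected cells and EC50 from protection against cytopathicity. Index = CC50/EC50.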

[3] = test system: MT4; experiment: Selectivity index for CC50 (cytotoxic concentration based on reduction of viability of mock-infected MT-4 cells) to that of EC50 against HIV-2; assay type: functional; in short: as §1
[4] = test system: MT4; experiment: Effective concentration to achieve 50% protection of MT-4 cells against the cytopathic effect of HIV-2; assay type: functional, cell-based
[5] = test system: MT4; experiment: Effective concentration to achieve 50% protection of MT-4 cells against the cytopathic effect of HIV-1; assay type: functional, cell-based
[6] = In vitro anticoagulant activity determined by clotting test of activated partial thromboplastin time (APTT) on a pool of human plasma; assay type: functional
In short: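 Activated partial thromboplastin time clotting test on pooled human plasma, run on an automatic coagulometer. Activities were calculated according to the European Pharmacopoeia.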

[7] = Homo sapiens, HuT78, read-out: EC50
[8] = Homo sapiens, MT4, read-out: EC50

## CCCCOC(=O)/C=C(\COC(=O)CCC)OC1OC(COS(=O)(=O)[O-])C(OC2OC(C(=O)OCCCC)C(OC3OC(COS(=O)(=O)[O-])C(OC4OC(C(=O)OCCCC)C(OC5OC(COS(=O)(=O)[O-])C(O)C(OC(=O)CCC)C5NC(C)=O)C(OC(=O)CCC)C4OS(=O)(=O)[O-])C(OC(=O)CCC)C3NC(C)=O)C(OC(=O)CCC)C2OS(=O)(=O)[O-])C(OC(=O)CCC)C1NC(C)=O.[Na+].[Na+].[Na+].[Na+].[Na+] (configuration not stated)
[1]; [7]
  EC50: 15 µg/mL
[1]; hut78
  EC50: 15 µg/mL
[2]
  Selectivity index: >217
[3]
  Selectivity index: >192
[4]; [8]
  EC50: 2.6 µg/mL
[5]; [8]
  EC50: 2.3 µg/mL
[6]
  APTT: 1.3 IU mg-1

## O=C([O-])/C=C(\COC(=O)c1ccccc1)OC1OC(COS(=O)(=O)[O-])C(OC2OC(C(=O)[O-])C(OC3OC(COS(=O)(=O)[O-])C(OC4OC(C(=O)[O-])C(OC5OC(COS(=O)(=O)[O-])C(O)C(OC(=O)c6ccccc6)C5NS(=O)(=O)[O-])C(OC(=O)c5ccccc5)C4OS(=O)(=O)[O-])C(OC(=O)c4ccccc4)C3NS(=O)(=O)[O-])C(OC(=O)c3ccccc3)C2OS(=O)(=O)[O-])C(OC(=O)c2ccccc2)C1NS(=O)(=O)[O-].[Na+].[Na+].[Na+].[Na+].[Na+].[Na+].[Na+].[Na+].[Na+].[Na+].[Na+] (configuration not stated)
[1]; [7]
  EC50: 3 µg/mL
[2]
  Selectivity index: >5000
[3]
  Selectivity index: >2500
[4]; [8]
  EC50: 0.2 µg/mL
[5]; [8]
  EC50: 0.1 µg/mL
[6]
  APTT: 8 IU mg-1

## O=C([O-])/C=C(\COC(=O)CCC(=O)[O-])OC1OC(COS(=O)(=O)[O-])C(OC2OC(C(=O)[O-])C(OC3OC(COS(=O)(=O)[O-])C(OC4OC(C(=O)[O-])C(OC5OC(COS(=O)(=O)[O-])C(O)C(OC(=O)CCC(=O)[O-])C5NS(=O)(=O)[O-])C(OC(=O)CCC(=O)[O-])C4OS(=O)(=O)[O-])C(OC(=O)CCC(=O)[O-])C3NS(=O)(=O)[O-])C(OC(=O)CCC(=O)[O-])C2OS(=O)(=O)[O-])C(OC(=O)CCC(=O)[O-])C1NS(=O)(=O)[O-].[Na+].[Na+].[Na+].[Na+].[Na+].[Na+].[Na+].[Na+].[Na+].[Na+].[Na+].[Na+].[Na+].[Na+].[Na+].[Na+].[Na+] (configuration not stated)
[1]; [7]
  EC50: > 100 µg/mL
[2]
  Selectivity index: >2500
[3]
  Selectivity index: >100
[4]; [8]
  EC50: 5 µg/mL
[5]; [8]
  EC50: 0.2 µg/mL
[6]
  APTT: 3.1 IU mg-1

## CCCCCC(=O)OCC1OC(OC2C(C(=O)[O-])OC(OC3C(NC(C)=O)C(OC4C(C(=O)[O-])OC(C)C(OC(=O)CCCCC)C4O)OC(COC(=O)CCCCC)C3OS(=O)(=O)[O-])C(OC(=O)CCCCC)C2OC(=O)CCCCC)C(NC(C)=O)C(OC)C1OS(=O)(=O)[O-].[Na+].[Na+].[Na+].[Na+] (configuration not stated)
[1]; [7]
  EC50: 41 µg/mL
[2]
  Selectivity index: 4
[3]
  Selectivity index: 17.5
[4]; [8]
  EC50: 5.4 µg/mL
[5]; [8]
  EC50: 19.4 µg/mL
[6]
  APTT: 3.4 IU mg-1

## CCCC(=O)OCC1OC(OC2C(C(=O)[O-])OC(OC3C(NC(C)=O)C(OC4C(C(=O)[O-])OC(C)C(OC(=O)CCC)C4O)OC(COC(=O)CCC)C3OS(=O)(=O)[O-])C(OC(=O)CCC)C2OC(=O)CCC)C(NC(C)=O)C(OC)C1OS(=O)(=O)[O-].[Na+].[Na+].[Na+].[Na+] (configuration not stated)
[1]; [7]
  EC50: > 100 µg/mL
[2]
  Selectivity index: 8
[3]
  Selectivity index: 25
[4]; [8]
  EC50: 18 µg/mL
[5]; [8]
  EC50: 54.2 µg/mL
[6]
  APTT: 3.7 IU mg-1

## CCCCCC(=O)O[C@@H]1[C@@H](OC(C)=O)[C@H](O[C@H]2[C@H](OS(=O)(=O)[O-])[C@@H](NS(=O)(=O)[O-])[C@@H](O[C@H]3[C@H](OC(=O)CCCCC)[C@@H](OS(=O)(=O)[O-])[C@H](O[C@H]4[C@H](OC(=O)CCCCC)[C@@H](CO)O[C@@H]4COS(=O)(=O)[O-])O[C@H]3C(=O)[O-])O[C@@H]2COS(=O)(=O)[O-])O[C@H](C(=O)[O-])[C@H]1O[C@H]1O[C@H](COS(=O)(=O)[O-])[C@@H](O[C@@H]2O[C@@H](C(=O)[O-])[C@@H](O)[C@H](OC(=O)CCCCC)[C@H]2OC(C)=O)[C@H](OC(=O)CCCCC)[C@H]1NC(C)=O.[Na+].[Na+].[Na+].[Na+].[Na+].[Na+].[Na+].[Na+].[Na+]
[1]; [7]
  EC50: 8.9 µg/mL
[2]
  Selectivity index: <1
[3]
  Selectivity index: 9
[4]; [8]
  EC50: 5.4 µg/mL
[5]; [8]
  EC50: > 100 µg/mL
[6]
  APTT: 4 IU mg-1

## CCCC(=O)O[C@@H]1[C@@H](OC(C)=O)[C@H](O[C@H]2[C@@H](OS(=O)(=O)[O-])[C@@H](NS(=O)(=O)[O-])[C@@H](O[C@@H]3C(C(=O)[O-])O[C@@H](O[C@H]4[C@H](OC(=O)CCC)[C@@H](CO)O[C@@H]4COS(=O)(=O)[O-])[C@H](OS(=O)(=O)[O-])[C@H]3OC(=O)CCC)O[C@@H]2COS(=O)(=O)[O-])O[C@H](C(=O)[O-])[C@H]1O[C@H]1O[C@H](COS(=O)(=O)[O-])[C@@H](O[C@@H]2O[C@@H](C(=O)[O-])[C@@H](O)[C@H](OC(=O)CCC)[C@H]2OC(C)=O)[C@H](OC(=O)CCC)[C@H]1NC(C)=O.[Na+].[Na+].[Na+].[Na+].[Na+].[Na+].[Na+].[Na+].[Na+] (some centres not stated)
[1]; [7]
  EC50: 15.4 µg/mL
[2]
  Selectivity index: 89
[3]
  Selectivity index: 15.4
[4]; [8]
  EC50: 0.24 µg/mL
[5]; [8]
  EC50: 0.53 µg/mL
[6]
  APTT: 11 IU mg-1

## CC(=O)N[C@H]1[C@@H](O[C@H]2[C@H](OC(C)=O)[C@@H](OC(C)=O)[C@H](O[C@H]3[C@@H](OS(=O)(=O)[O-])[C@@H](NS(=O)(=O)[O-])[C@@H](O[C@@H]4C(C(=O)[O-])O[C@@H](O[C@H]5[C@H](OC(C)=O)[C@@H](CO)O[C@@H]5COS(=O)(=O)[O-])[C@H](OS(=O)(=O)[O-])[C@H]4OC(C)=O)O[C@@H]3COS(=O)(=O)[O-])O[C@@H]2C(=O)[O-])O[C@H](COS(=O)(=O)[O-])[C@@H](O[C@@H]2O[C@@H](C(=O)[O-])[C@@H](O)[C@H](OC(C)=O)[C@H]2OC(C)=O)[C@@H]1OC(C)=O.[Na+].[Na+].[Na+].[Na+].[Na+].[Na+].[Na+].[Na+].[Na+] (some centres not stated)
[1]; [7]
  EC50: 6.4 µg/mL
[2]
  Selectivity index: 76
[3]
  Selectivity index: 1087
[4]; [8]
  EC50: 0.46 µg/mL
[5]; [8]
  EC50: 6.5 µg/mL
[6]
  APTT: 26 IU mg-1

## CCCCCC(=O)OC/C(=C\C(=O)[O-])OC1OC(COS(=O)(=O)[O-])C(OC2OC(C(=O)[O-])C(OC3OC(COS(=O)(=O)[O-])C(OC4OC(C(=O)[O-])C(OC5OC(CS(=O)(=O)[O-])C(O)C(OC(=O)CCCCC)C5NS(=O)(=O)[O-])C(OC(=O)CCCCC)C4OS(=O)(=O)[O-])C(OC(=O)CCCCC)C3NS(=O)(=O)[O-])C(OC(=O)CCCCC)C2OS(=O)(=O)[O-])C(OC(=O)CCCCC)C1NS(=O)(=O)[O-].[Na+].[Na+].[Na+].[Na+].[Na+].[Na+].[Na+].[Na+].[Na+].[Na+].[Na+] (stereo in doubt; 2e)
[1]; hut78
  EC50: 2.9 µg/mL
[2]
  Selectivity index: >1613
[3]
  Selectivity index: >294
[4]; mt4
  EC50: 1.71 µg/mL
[5]; mt4
  EC50: 0.31 µg/mL
[6]
  APTT: 7 IU mg-1

## CCCC(=O)OC/C(=C\C(=O)[O-])O[C@H]1O[C@H](COS(=O)(=O)[O-])[C@@H](O[C@@H]2O[C@@H](C(=O)[O-])[C@@H](O[C@H]3O[C@H](COS(=O)(=O)[O-])[C@@H](O[C@@H]4O[C@@H](C(=O)[O-])[C@@H](O[C@H]5O[C@H](CS(=O)(=O)[O-])[C@@H](O)[C@H](OC(=O)CCC)[C@H]5NS(=O)(=O)[O-])[C@H](OC(=O)CCC)[C@H]4OS(=O)(=O)[O-])[C@H](OC(=O)CCC)[C@H]3NS(=O)(=O)[O-])[C@H](OC(=O)CCC)[C@H]2OS(=O)(=O)[O-])[C@H](OC(=O)CCC)[C@H]1NS(=O)(=O)[O-].[Na+].[Na+].[Na+].[Na+].[Na+].[Na+].[Na+].[Na+].[Na+].[Na+].[Na+] (stereo in doubt; 3b)
[2]
  Selectivity index: 1121
[3]
  Selectivity index: 185
[4]; mt4
  EC50: 1.94 µg/mL
[5]; mt4
  EC50: 0.32 µg/mL
[6]
  APTT: 5 IU mg-1

## CCCC(=O)OC/C(=C\C(=O)[O-])O[C@H]1O[C@H](COS(=O)(=O)[O-])[C@@H](O[C@@H]2O[C@@H](C(=O)[O-])[C@@H](O[C@H]3O[C@H](COS(=O)(=O)[O-])[C@@H](O[C@@H]4O[C@@H](C(=O)[O-])[C@@H](O[C@H]5O[C@H](CS(=O)(=O)[O-])[C@@H](O)[C@H](OC(=O)CCC)[C@H]5NS(=O)(=O)[O-])[C@H](OC(=O)CCC)[C@H]4OS(=O)(=O)[O-])[C@H](OC(=O)CCC)[C@H]3NS(=O)(=O)[O-])[C@H](OC(=O)CCC)[C@H]2OS(=O)(=O)[O-])[C@H](OC(=O)CCC)[C@H]1NS(=O)(=O)[O-].[Na+].[Na+].[Na+].[Na+].[Na+].[Na+].[Na+].[Na+].[Na+].[Na+].[Na+] (stereo in doubt; 3d)
[1]; hut78
  EC50: 10.3 µg/mL
[2]
  Selectivity index: 1480
[3]
  Selectivity index: 914
[4]; mt4
  EC50: 0.36 µg/mL
[5]; mt4
  EC50: 0.21 µg/mL
[6]
  APTT: 9 IU mg-1

## CCCC(=O)OC/C(=C\C(=O)[O-])O[C@H]1O[C@H](COS(=O)(=O)[O-])[C@@H](O[C@@H]2O[C@@H](C(=O)[O-])[C@@H](O[C@H]3O[C@H](COS(=O)(=O)[O-])[C@@H](O[C@@H]4O[C@@H](C(=O)[O-])[C@@H](O[C@H]5O[C@H](CS(=O)(=O)[O-])[C@@H](O)[C@H](OC(=O)CCC)[C@H]5NS(=O)(=O)[O-])[C@H](OC(=O)CCC)[C@H]4OS(=O)(=O)[O-])[C@H](OC(=O)CCC)[C@H]3NS(=O)(=O)[O-])[C@H](OC(=O)CCC)[C@H]2OS(=O)(=O)[O-])[C@H](OC(=O)CCC)[C@H]1NS(=O)(=O)[O-].[Na+].[Na+].[Na+].[Na+].[Na+].[Na+].[Na+].[Na+].[Na+].[Na+].[Na+] (stereo in doubt; 3e)
[1]; hut78
  EC50: 1.5 µg/mL
[2]
  Selectivity index: 1357
[3]
  Selectivity index: 1261
[4]; mt4
  EC50: 0.28 µg/mL
[5]; mt4
  EC50: 0.26 µg/mL
[6]
  APTT: 11 IU mg-1
